In brackets after ≈: the same amount, converted by molar mass.
Key:
Leishmania donovani = experiment: Antiprotozoal activity against Leishmania donovani MHOM/ET/67/L82 amastigotes; assay type: functional, organism-based
How it was run: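 L. donovani tested as axenic amastigotes.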

Plasmodium falciparum = experiment: Antiplasmodial activity against Plasmodium falciparum K1; assay type: functional, organism-based
How it was run: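 P. falciparum K1 is a strain resistant to chloroquine and pyrimethamine.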

[1] = system: Trypanosoma brucei rhodesiense; experiment: Antiprotozoal activity against Trypanosoma brucei rhodesiense STIB900; assay type: functional, organism-based
Trypanosoma cruzi = experiment: Antiprotozoal activity against Trypanosoma cruzi Tulahuen C2C4 trypomastigotes in L6 cells; assay type: functional, organism-based
L6 = experiment: Cytotoxicity against rat L6 cells; assay type: cell-based

| Structure (SMILES) | IC50 (Leishmania donovani) | IC50 (Plasmodium falciparum) | IC50 [1] | IC50 (Trypanosoma cruzi) | IC50 (L6) |
| --- | --- | --- | --- | --- | --- |
| CCCCCCCCCCCCCCCCOP(=O)([O-])OCC[N+](C)(C)C [MILTEFOSINE] | 0.12 µg/mL (≈ 0.294 µM) | – | – | – | – |
| CC1(C)C(=O)C=C[C@]2(C)[C@H]3CC[C@@]4(C)[C@H](c5ccoc5)OC(=O)[C@H]5O[C@]54[C@]3(C)C(=O)C[C@@H]12 [DEACETOXY-7-OXOGEDUNIN] | 0.994 µg/mL (≈ 2.27 µM) | 1.77 µg/mL (≈ 4.05 µM) | 3.4 µg/mL (≈ 7.75 µM) | > 30 µg/mL | > 90 µg/mL |
| O=C(Cn1ccnc1[N+](=O)[O-])NCc1ccccc1 [BENZNIDAZOLE] | – | – | – | 0.74 µg/mL (≈ 2.84 µM) | – |
| COc1cc([C@@H]2c3cc4c(cc3[C@H](O)[C@H]3COC(=O)[C@H]23)OCO4)cc(OC)c1OC [PODOFILOX] | – | – | – | – | 0.005 µg/mL (≈ 0.0121 µM) |
| CC1(C)C(=O)C=C[C@]2(C)[C@H]3CC[C@@]4(C)[C@H](c5ccoc5)OC(=O)[C@H]5O[C@]54[C@]3(C)[C@H](O)C[C@@H]12 [DEACETYLGEDUNIN] | 1.4 µg/mL (≈ 3.18 µM) | 1.36 µg/mL (≈ 3.09 µM) | 3.45 µg/mL (≈ 7.83 µM) | 5.2 µg/mL (≈ 11.8 µM) | 13.3 µg/mL (≈ 30.2 µM) |
| COC(=O)C[C@@H]1[C@](C)([C@@H](OC(C)=O)c2ccoc2)CC[C@@]23OC4(C)O[C@@]12[C@H](OC(=O)C(C)C)[C@@]1(OC(C)=O)[C@@H](OC(C)=O)[C@@]2(C)C[C@@]1(O4)[C@]31COC(=O)C[C@@H]21 [KOTSCHYIN A] | > 30 µg/mL | > 5 µg/mL | 11.6 µg/mL (≈ 15 µM) | > 30 µg/mL | > 90 µg/mL |

Source: ChEMBL document CHEMBL1138405, “Limonoid orthoacetates and antiprotozoal compounds from the roots of Pseudocedrela kotschyi” (J Nat Prod, 2007)
